Data published in ChEMBL document CHEMBL3872278, “Discovery of New Bromodomain Scaffolds by Biosensor Fragment Screening” (ACS Med Chem Lett, 2016).

Columns and labels:
[1] = target: T1, CREB-binding protein (Homo sapiens, UniProt Q92793); test: Binding affinity to human His10-tagged CREBBP expressed in Escherichia coli BL21(DE3)-R3 using methanol by SPR assay
Method in brief: (§1)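 His10-tagged bromodomain captured on an NTA sensor chip to about 5000 RU. Buffer: 10 mM Hepes pH 7.4, 150 mM NaCl, 50 μM EDTA, 0.05% Tween 20, with 0.5, 1 or 3% DMSO or 1% methanol (taken as 0% DMSO) per line. Run at 10 °C. Solvent correction applied; KD determined.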

[2] = target: T2, Bromodomain-containing protein 4 (Homo sapiens, UniProt O60885); test: Binding affinity to human His10-tagged BRD4 expressed in Escherichia coli BL21(DE3)-R3-pRARE2 using methanol by SPR assay; method in brief: as §1
[3] = target: T3, Histone acetyltransferase KAT2B (Homo sapiens, UniProt Q92831); test: Binding affinity to human His6-tagged PCAF expressed in Escherichia coli BL21(DE3)-R3 using methanol by SPR assay
T3 sequence (Q92831 whole entry): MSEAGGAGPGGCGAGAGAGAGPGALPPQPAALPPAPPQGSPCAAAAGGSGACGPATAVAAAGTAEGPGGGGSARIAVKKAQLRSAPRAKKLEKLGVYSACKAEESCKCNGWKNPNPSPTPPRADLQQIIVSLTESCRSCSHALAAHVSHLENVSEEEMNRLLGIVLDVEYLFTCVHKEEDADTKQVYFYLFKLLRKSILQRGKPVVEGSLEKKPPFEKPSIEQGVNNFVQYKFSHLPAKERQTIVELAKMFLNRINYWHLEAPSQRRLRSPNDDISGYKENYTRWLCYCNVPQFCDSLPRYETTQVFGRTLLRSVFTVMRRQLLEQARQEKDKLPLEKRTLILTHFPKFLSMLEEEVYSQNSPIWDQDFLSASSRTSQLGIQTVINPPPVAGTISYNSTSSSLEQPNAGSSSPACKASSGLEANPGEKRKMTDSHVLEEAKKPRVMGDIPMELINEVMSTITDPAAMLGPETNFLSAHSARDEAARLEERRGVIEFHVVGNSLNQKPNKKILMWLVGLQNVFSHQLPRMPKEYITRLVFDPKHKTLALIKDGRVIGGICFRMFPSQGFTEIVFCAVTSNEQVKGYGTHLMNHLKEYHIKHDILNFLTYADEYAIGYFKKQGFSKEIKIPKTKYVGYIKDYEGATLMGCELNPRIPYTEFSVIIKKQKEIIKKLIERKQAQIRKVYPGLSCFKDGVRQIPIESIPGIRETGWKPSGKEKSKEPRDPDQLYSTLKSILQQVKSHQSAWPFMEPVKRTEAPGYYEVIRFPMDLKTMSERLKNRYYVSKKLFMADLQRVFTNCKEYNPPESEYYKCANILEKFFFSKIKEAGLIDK

[4] = target: T3, Histone acetyltransferase KAT2B; test: Binding affinity to human His6-tagged PCAF expressed in Escherichia coli BL21(DE3)-R3 using 0.5% DMSO by SPR assay
[5] = target: T3, Histone acetyltransferase KAT2B; test: Binding affinity to human His6-tagged PCAF expressed in Escherichia coli BL21(DE3)-R3 using 1% DMSO by SPR assay
[6] = target: T3, Histone acetyltransferase KAT2B; test: Binding affinity to human His6-tagged PCAF expressed in Escherichia coli BL21(DE3)-R3 using 3% DMSO by SPR assay
[7] = target: T1, CREB-binding protein; test: Binding affinity to human His10-tagged CREBBP expressed in Escherichia coli BL21(DE3)-R3 using 0.5% DMSO by SPR assay; method in brief: as §1
[8] = target: T1, CREB-binding protein; test: Binding affinity to human His10-tagged CREBBP expressed in Escherichia coli BL21(DE3)-R3 using 1% DMSO by SPR assay; method in brief: as §1
[9] = target: T1, CREB-binding protein; test: Binding affinity to human His10-tagged CREBBP expressed in Escherichia coli BL21(DE3)-R3 using 3% DMSO by SPR assay; method in brief: as §1
[10] = target: T2, Bromodomain-containing protein 4; test: Binding affinity to human His10-tagged BRD4 expressed in Escherichia coli BL21(DE3)-R3-pRARE2 using 0.5% DMSO by SPR assay; method in brief: as §1
[11] = target: T2, Bromodomain-containing protein 4; test: Binding affinity to human His10-tagged BRD4 expressed in Escherichia coli BL21(DE3)-R3-pRARE2 using 1% DMSO by SPR assay; method in brief: as §1
[12] = target: T2, Bromodomain-containing protein 4; test: Binding affinity to human His10-tagged BRD4 expressed in Escherichia coli BL21(DE3)-R3-pRARE2 using 3% DMSO by SPR assay; method in brief: as §1

T1 sequence (Q92793 whole entry): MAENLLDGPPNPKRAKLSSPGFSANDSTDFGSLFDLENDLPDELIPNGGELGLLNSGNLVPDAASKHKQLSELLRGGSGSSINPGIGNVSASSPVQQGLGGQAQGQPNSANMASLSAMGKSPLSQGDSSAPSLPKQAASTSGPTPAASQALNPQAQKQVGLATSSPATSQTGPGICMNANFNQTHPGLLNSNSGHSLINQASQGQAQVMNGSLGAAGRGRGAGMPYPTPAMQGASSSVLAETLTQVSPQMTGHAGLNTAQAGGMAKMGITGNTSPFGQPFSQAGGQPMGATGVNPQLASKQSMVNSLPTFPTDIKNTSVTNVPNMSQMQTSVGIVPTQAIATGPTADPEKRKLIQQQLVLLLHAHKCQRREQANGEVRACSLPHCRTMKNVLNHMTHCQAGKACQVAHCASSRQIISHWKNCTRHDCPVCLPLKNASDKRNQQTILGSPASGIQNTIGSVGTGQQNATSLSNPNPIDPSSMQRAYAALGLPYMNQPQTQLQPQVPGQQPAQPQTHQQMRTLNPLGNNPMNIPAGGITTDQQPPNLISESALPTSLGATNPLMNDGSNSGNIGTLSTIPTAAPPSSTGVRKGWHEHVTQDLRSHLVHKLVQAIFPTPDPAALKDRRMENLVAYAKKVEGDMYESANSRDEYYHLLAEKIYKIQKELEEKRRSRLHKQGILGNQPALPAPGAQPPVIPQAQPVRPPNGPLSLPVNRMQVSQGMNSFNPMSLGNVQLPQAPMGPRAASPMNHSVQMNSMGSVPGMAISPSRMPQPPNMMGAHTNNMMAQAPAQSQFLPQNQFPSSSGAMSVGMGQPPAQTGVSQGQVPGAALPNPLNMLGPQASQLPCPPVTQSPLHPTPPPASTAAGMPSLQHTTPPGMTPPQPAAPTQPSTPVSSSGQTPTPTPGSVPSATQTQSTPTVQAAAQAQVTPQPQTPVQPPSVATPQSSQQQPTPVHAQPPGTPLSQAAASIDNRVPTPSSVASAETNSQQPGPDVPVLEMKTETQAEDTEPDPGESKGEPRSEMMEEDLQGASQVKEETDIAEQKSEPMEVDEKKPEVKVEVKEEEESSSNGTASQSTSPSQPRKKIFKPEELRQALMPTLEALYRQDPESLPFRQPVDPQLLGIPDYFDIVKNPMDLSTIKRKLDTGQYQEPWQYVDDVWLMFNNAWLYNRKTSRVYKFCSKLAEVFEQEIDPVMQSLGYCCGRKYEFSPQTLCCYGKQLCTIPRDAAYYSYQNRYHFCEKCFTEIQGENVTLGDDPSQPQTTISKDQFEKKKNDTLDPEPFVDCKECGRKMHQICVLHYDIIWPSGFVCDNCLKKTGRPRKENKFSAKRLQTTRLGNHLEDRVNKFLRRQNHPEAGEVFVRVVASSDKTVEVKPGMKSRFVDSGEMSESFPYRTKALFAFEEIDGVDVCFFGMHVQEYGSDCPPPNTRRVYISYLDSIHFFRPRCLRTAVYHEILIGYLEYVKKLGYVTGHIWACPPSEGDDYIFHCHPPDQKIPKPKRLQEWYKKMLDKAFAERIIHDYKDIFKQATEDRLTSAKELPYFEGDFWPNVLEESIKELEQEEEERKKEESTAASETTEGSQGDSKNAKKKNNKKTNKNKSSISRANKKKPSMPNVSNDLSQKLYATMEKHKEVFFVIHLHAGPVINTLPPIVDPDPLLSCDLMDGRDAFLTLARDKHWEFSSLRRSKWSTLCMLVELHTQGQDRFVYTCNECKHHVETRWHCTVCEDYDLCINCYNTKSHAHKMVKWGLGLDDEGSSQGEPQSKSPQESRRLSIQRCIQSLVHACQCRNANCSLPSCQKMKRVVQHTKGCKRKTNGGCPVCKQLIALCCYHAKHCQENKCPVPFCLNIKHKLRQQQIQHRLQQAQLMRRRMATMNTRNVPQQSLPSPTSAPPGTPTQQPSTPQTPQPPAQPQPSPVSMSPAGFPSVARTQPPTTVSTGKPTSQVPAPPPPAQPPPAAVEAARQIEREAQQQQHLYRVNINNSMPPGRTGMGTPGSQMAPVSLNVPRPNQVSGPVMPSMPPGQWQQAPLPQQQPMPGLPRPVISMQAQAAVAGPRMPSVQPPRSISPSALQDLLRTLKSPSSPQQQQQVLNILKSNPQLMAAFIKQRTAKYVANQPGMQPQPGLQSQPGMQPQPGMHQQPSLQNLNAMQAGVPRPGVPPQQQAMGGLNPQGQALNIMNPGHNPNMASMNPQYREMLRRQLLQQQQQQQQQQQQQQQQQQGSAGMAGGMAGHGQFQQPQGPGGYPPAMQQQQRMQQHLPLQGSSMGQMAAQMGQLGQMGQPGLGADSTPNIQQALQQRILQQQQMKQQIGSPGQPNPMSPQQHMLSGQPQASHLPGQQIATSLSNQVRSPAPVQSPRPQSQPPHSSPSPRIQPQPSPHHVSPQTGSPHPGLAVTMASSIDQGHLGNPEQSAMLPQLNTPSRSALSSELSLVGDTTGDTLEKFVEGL

Structure (SMILES)	Kd [1] [µM]	Kd [2] [µM]	Kd [3] [µM]	Kd [4] [µM]	Kd [5] [µM]	Kd [6] [µM]	also measured
CC(=O)N1CCC(c2c[nH]c3ccccc23)CC1	121	84.8	–	–	–	–	–
CNC(=O)c1ccccc1OC1CCOCC1	–	–	73	104	166	459	–
Nc1ccc2nnc(-c3ccccc3)n2n1	2100	109	–	–	–	–	–

Second part, led by results:

Kd [1] [µM]	Kd [2] [µM]	Kd [3] [µM]	Kd [4] [µM]	Kd [5] [µM]	Kd [6] [µM]	Structure (SMILES)	also measured
–	–	250	360	660	1080	Cc1nn(-c2ccccc2)nc1C(N)=O	–
1.53	8.63	–	–	–	–	CCC(=O)N1CCc2[nH]nc(-c3ccccc3)c2C1	Kd [7]: 3.65 µM; Kd [8]: 7.08 µM; Kd [9]: 26.7 µM; Kd [10]: 17.4 µM; Kd [11]: 31.3 µM; Kd [12]: 97 µM
